# Assay results from ChEMBL document CHEMBL1122378, “Antiallergic agents. 2. N-(1H-tetrazol-5-yl)-6-phenyl-2-pyridinecarboxamides” (1983).
# How the values were obtained:
# Type in all cases: functional
# Rattus norvegicus [1] = assay: Antiallergic activity against passive cutaneous anaphylaxis (PCA) in male Sprague-Dawley rats after 3.0 mg/kg oral administration
# Summary of the method: (§1)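 IgE antiserum raised in male Sprague-Dawley rats (ca. 200 g) by immunization with Ascaris suum extract (2 then 0.2 mg protein), bled 2 weeks after the second dose. Recipients got 0.05 mL diluted antiserum intracutaneously on the back. Blued area (product of two diameters) was read at 30 min.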
# Rattus norvegicus [2] = assay: Antiallergic activity against passive cutaneous anaphylaxis (PCA) in male Sprague-Dawley rats after 10.0 mg/kg oral administration;not statistically significant; summary of the method: as §1
# Rattus norvegicus [3] = assay: Antiallergic activity against passive cutaneous anaphylaxis (PCA) in male Sprague-Dawley rats after 3.0 mg/kg oral administration;not statistically significant; summary of the method: as §1
# Rattus norvegicus [4] = assay: Antiallergic activity against passive cutaneous anaphylaxis (PCA) in male Sprague-Dawley rats after 10.0 mg/kg oral administration;p<0.1; summary of the method: as §1
# Rattus norvegicus [5] = assay: Antiallergic activity against passive cutaneous anaphylaxis (PCA) in male Sprague-Dawley rats after 0.3 mg/kg oral administration;p<0.1; summary of the method: as §1
# Rattus norvegicus [6] = assay: Antiallergic activity against passive cutaneous anaphylaxis (PCA) in male Sprague-Dawley rats after 1.0 mg/kg oral administration; summary of the method: as §1
# Rattus norvegicus [7] = assay: Antiallergic activity against passive cutaneous anaphylaxis (PCA) in male Sprague-Dawley rats after 3.0 mg/kg oral administration;p<0.1.; summary of the method: as §1
# Rattus norvegicus [8] = assay: Inhibition of passive cutaneous anaphylaxis in male Sprague-Dawley rats following 10 mg/kg p.o. administration.; details: route oral; summary of the method: as §1
# Rattus norvegicus [9] = assay: Inhibition of passive cutaneous anaphylaxis in male Sprague-Dawley rats following 1 mg/kg p.o. administration; Not significant.; details: route oral; summary of the method: as §1
# Rattus norvegicus [10] = assay: Antiallergic activity against passive cutaneous anaphylaxis (PCA) in male Sprague-Dawley rats after 3.0 mg/kg oral administration;p<0.1; summary of the method: as §1
# Rattus norvegicus [11] = assay: Antiallergic activity against passive cutaneous anaphylaxis (PCA) in male Sprague-Dawley rats after 0.3 mg/kg oral administration; summary of the method: as §1
# Rattus norvegicus [12] = assay: Antiallergic activity against passive cutaneous anaphylaxis (PCA) in male Sprague-Dawley rats after 1.0 mg/kg oral administration;p<0.1; summary of the method: as §1
# Rattus norvegicus [13] = assay: Inhibition of passive cutaneous anaphylaxis in male Sprague-Dawley rats following 0.3 mg/kg p.o. administration; Not significant.; details: route oral; summary of the method: as §1
smiles,measurement,setting,value
COc1cc(C(=O)Nc2nn[nH]n2)nc(-c2cc(OC)c(OC)c(OC)c2)c1,inhibition in vivo at 3 mg/kg,Rattus norvegicus [1],0%
same,inhibition in vivo at 10 mg/kg,Rattus norvegicus [2],25%
Cc1ccc(-c2cc(Cl)cc(C(=O)Nc3nn[nH]n3)n2)cc1C,inhibition in vivo at 3 mg/kg,Rattus norvegicus [3],32%
same,inhibition in vivo at 10 mg/kg,Rattus norvegicus [4],58%
COc1cc(C(=O)Nc2nn[nH]n2)nc(-c2ccc([N+](=O)[O-])cc2)c1,inhibition in vivo at 10 mg/kg,Rattus norvegicus [2],6%
COc1cc(-c2cccc(C(=O)Nc3nn[nH]n3)n2)cc(OC)c1OC,inhibition in vivo at 3 mg/kg,Rattus norvegicus [3],15%
same,inhibition in vivo at 10 mg/kg,Rattus norvegicus [2],45%
CCc1ccc(-c2cc(Cl)cc(C(=O)Nc3nn[nH]n3)n2)cc1,inhibition in vivo at 3 mg/kg,Rattus norvegicus [1],100%
same,inhibition in vivo at 0.3 mg/kg,Rattus norvegicus [5],13%
same,inhibition in vivo at 1 mg/kg,Rattus norvegicus [6],49%
COc1cc(C(=O)Nc2nn[nH]n2)nc(-c2ccccc2Cl)c1,inhibition in vivo at 10 mg/kg,Rattus norvegicus [2],17%
CCCc1cc(C(=O)Nc2nn[nH]n2)nc(-c2ccccc2)c1,inhibition in vivo at 3 mg/kg,Rattus norvegicus [7],22%
same,inhibition in vivo at 10 mg/kg,Rattus norvegicus [8],85%
Cc1cc(C(=O)Nc2nn[nH]n2)nc(-c2cccc(N)c2)c1,inhibition in vivo at 1 mg/kg,Rattus norvegicus [9],29%
same,inhibition in vivo at 3 mg/kg,Rattus norvegicus [10],50%
COc1cc(C(=O)Nc2nn[nH]n2)nc(-c2ccc(OC)c(OC)c2)c1,inhibition in vivo at 1 mg/kg,Rattus norvegicus [9],18%
same,inhibition in vivo at 3 mg/kg,Rattus norvegicus [10],62%
same,inhibition in vivo at 10 mg/kg,Rattus norvegicus [8],51%
CCCOc1cc(C(=O)Nc2nn[nH]n2)nc(-c2ccccc2)c1,inhibition in vivo at 3 mg/kg,Rattus norvegicus [1],100%
same,inhibition in vivo at 0.3 mg/kg,Rattus norvegicus [11],0%
same,inhibition in vivo at 1 mg/kg,Rattus norvegicus [12],27%
O=C(Nc1nn[nH]n1)c1cccc(-c2ccccc2)n1,inhibition in vivo at 3 mg/kg,Rattus norvegicus [1],74%
same,inhibition in vivo at 1 mg/kg,Rattus norvegicus [12],36%
same,inhibition in vivo at 10 mg/kg,Rattus norvegicus [8],81%
CC(C)Cc1cc(C(=O)Nc2nn[nH]n2)nc(-c2ccccc2)c1,inhibition in vivo at 10 mg/kg,Rattus norvegicus [2],11%
CCCCc1ccc(-c2cc(CC(C)C)cc(C(=O)Nc3nn[nH]n3)n2)cc1,inhibition in vivo at 3 mg/kg,Rattus norvegicus [3],3%
same,inhibition in vivo at 10 mg/kg,Rattus norvegicus [2],13%
COc1cc(C(=O)Nc2nn[nH]n2)nc(-c2ccc(N)cc2)c1,inhibition in vivo at 1 mg/kg,Rattus norvegicus [12],50%
same,inhibition in vivo at 0.3 mg/kg,Rattus norvegicus [5],12%
Nc1cccc(-c2cccc(C(=O)Nc3nn[nH]n3)n2)c1,inhibition in vivo at 3 mg/kg,Rattus norvegicus [1],0%
same,inhibition in vivo at 10 mg/kg,Rattus norvegicus [4],57%
Cc1ccc(-c2cc(C(C)C)cc(C(=O)Nc3nn[nH]n3)n2)cc1,inhibition in vivo at 1 mg/kg,Rattus norvegicus [9],20%
same,inhibition in vivo at 3 mg/kg,Rattus norvegicus [10],42%
COc1cc(C(=O)Nc2nn[nH]n2)nc(-c2cccc(N)c2)c1,inhibition in vivo at 3 mg/kg,Rattus norvegicus [1],41%
same,inhibition in vivo at 1 mg/kg,Rattus norvegicus [12],27%
same,inhibition in vivo at 10 mg/kg,Rattus norvegicus [4],58%
COc1ccc(-c2cc(C)cc(C(=O)Nc3nn[nH]n3)n2)cc1,inhibition in vivo at 3 mg/kg,Rattus norvegicus [1],43%
same,inhibition in vivo at 10 mg/kg,Rattus norvegicus [4],52%
CCCCc1ccc(-c2cc(C)cc(C(=O)Nc3nn[nH]n3)n2)cc1,inhibition in vivo at 3 mg/kg,Rattus norvegicus [1],67%
same,inhibition in vivo at 1 mg/kg,Rattus norvegicus [12],42%
same,inhibition in vivo at 0.3 mg/kg,Rattus norvegicus [13],17%
CCc1ccc(-c2cc(C)cc(C(=O)Nc3nn[nH]n3)n2)cc1,inhibition in vivo at 3 mg/kg,Rattus norvegicus [7],35%
same,inhibition in vivo at 10 mg/kg,Rattus norvegicus [8],100%
COc1cc(C(=O)Nc2nn[nH]n2)nc(-c2ccc(C(C)(C)C)cc2)c1,inhibition in vivo at 1 mg/kg,Rattus norvegicus [9],29%
same,inhibition in vivo at 3 mg/kg,Rattus norvegicus [10],68%
Cc1ccc(-c2cc(C)cc(C(=O)Nc3nn[nH]n3)n2)cc1,inhibition in vivo at 3 mg/kg,Rattus norvegicus [1],100%
same,inhibition in vivo at 0.3 mg/kg,Rattus norvegicus [11],51%
same,inhibition in vivo at 1 mg/kg,Rattus norvegicus [6],80%
COc1cc(C(=O)Nc2nn[nH]n2)nc(-c2ccccc2OC)c1,inhibition in vivo at 3 mg/kg,Rattus norvegicus [1],68%
same,inhibition in vivo at 1 mg/kg,Rattus norvegicus [9],41%
same,inhibition in vivo at 0.3 mg/kg,Rattus norvegicus [5],35%
CCOc1cc(C(=O)Nc2nn[nH]n2)nc(-c2ccccc2)c1,inhibition in vivo at 1 mg/kg,Rattus norvegicus [9],29%
same,inhibition in vivo at 3 mg/kg,Rattus norvegicus [10],51%
Cc1cc(C(=O)Nc2nn[nH]n2)nc(-c2ccc(N)cc2)c1,inhibition in vivo at 3 mg/kg,Rattus norvegicus [1],100%
same,inhibition in vivo at 0.3 mg/kg,Rattus norvegicus [5],54%
same,inhibition in vivo at 1 mg/kg,Rattus norvegicus [6],75%
O=C(Nc1nn[nH]n1)c1cc(Cl)cc(-c2ccc([N+](=O)[O-])cc2)n1,inhibition in vivo at 3 mg/kg,Rattus norvegicus [3],23%
same,inhibition in vivo at 10 mg/kg,Rattus norvegicus [2],48%
O=C(Nc1nn[nH]n1)c1cc(Cl)cc(-c2ccc(Cl)cc2)n1,inhibition in vivo at 3 mg/kg,Rattus norvegicus [1],11%
same,inhibition in vivo at 10 mg/kg,Rattus norvegicus [4],63%
CCc1ccc(-c2cccc(C(=O)Nc3nn[nH]n3)n2)cc1,inhibition in vivo at 1 mg/kg,Rattus norvegicus [9],39%
same,inhibition in vivo at 0.3 mg/kg,Rattus norvegicus [5],14%
Cc1ccccc1-c1cc(Cl)cc(C(=O)Nc2nn[nH]n2)n1,inhibition in vivo at 10 mg/kg,Rattus norvegicus [2],24%
